Experimental data taken from ChEMBL document CHEMBL4052621, “Identification of new anti-inflammatory agents based on nitrosporeusine natural products of marine origin” (Eur J Med Chem, 2017).
The source made the active and inactive calls. The rule behind the calls is not given here.

Legend:
RAW264.7 [1] = experiment: Antiinflammatory activity in mouse RAW264.7 cells assessed as inhibition of LPS-induced IL-6 production at 30 uM after 24 hrs by phycoerythrin staining based flow cytometry; assay type: functional, cell-based
Outline: (§1)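 LPS-stimulated RAW 264.7 cells were co-treated with enantiomers at 30 µM. Cell protein extracts were analysed by cytometric bead array for IL-12, IL-6, TNF-α, MCP-1 and IFN-γ and compared with LPS-only cells. Mean ± SD of three independent experiments.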

RAW264.7 [2] = experiment: Antiinflammatory activity in mouse RAW264.7 cells assessed as inhibition of LPS-induced COX-2 production at 30 uM after 24 hrs by Western blot analysis; assay type: functional, cell-based
Outline: (§2)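 Immunoblot of protein from RAW 264.7 cells under control, LPS, and LPS + enantiomer (30 µM) conditions. COX-2, iNOS and phospho-NF-κB bands were quantified by densitometry and normalised to β-actin. Mean ± SD from 3 independent experiments; p-values are versus LPS-treated cells.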

Mus musculus = organism: Mus musculus; experiment: Inhibition of LPS-induced NFkappaB phosphorylation in mouse RAW264.7 cells at 30 uM after 24 hrs by Western blot analysis; assay type: cell-based; outline: as §2
RAW264.7 [3] = experiment: Antiinflammatory activity in mouse RAW264.7 cells assessed as inhibition of LPS-induced NO production after 24 hrs by Griess assay; assay type: functional, cell-based
Outline: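 LPS-stimulated RAW264.7 cells were co-treated with compound. Nitrite, a stable NO metabolite, was measured in culture medium with Griess reagent. IC50 (µM) was reported with a 95% confidence interval.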

RAW264.7 [4] = experiment: Antiinflammatory activity in mouse RAW264.7 cells assessed as inhibition of LPS-induced TNF-alpha production at 30 uM after 24 hrs by phycoerythrin staining based flow cytometry; assay type: functional, cell-based; outline: as §1
RAW264.7 [5] = experiment: Antiinflammatory activity in mouse RAW264.7 cells assessed as inhibition of LPS-induced IL-12 production at 30 uM after 24 hrs by phycoerythrin staining based flow cytometry; assay type: functional, cell-based; outline: as §1
RAW264.7 [6] = experiment: Antiinflammatory activity in mouse RAW264.7 cells assessed as inhibition of LPS-induced […] production at 30 uM after 24 hrs by phycoerythrin staining based flow cytometry; assay type: functional, cell-based; outline: as §1
RAW264.7 [7] = experiment: Antiinflammatory activity in mouse RAW264.7 cells assessed as inhibition of LPS-induced MCP-1 production at 30 uM after 24 hrs by phycoerythrin staining based flow cytometry; assay type: functional, cell-based; outline: as §1
RAW264.7 [8] = experiment: Antiinflammatory activity in mouse RAW264.7 cells assessed as inhibition of LPS-induced iNOS production at 30 uM after 24 hrs by Western blot analysis; assay type: functional, cell-based; outline: as §2
[9] = Antiviral activity against Influenza A virus A/WSN/33(H1N1) infected in MDCK cells preincubated for 1 hr followed by compound wash measured after 48 hrs by plaque reduction assay; assay type: functional, cell-based, Influenza A virus (A/WSN/1933(H1N1))
RAW264.7 [10] = experiment: Selectivity index, ratio IC50 for cytotoxicity against mouse RAW264.7 cells to IC50 for antiinflammatory activity in mouse RAW264.7 cells; assay type: functional
Outline: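 Ratio A/B in RAW 264.7 cells. A is the cytotoxicity IC50 from the MTT assay. B is the IC50 for inhibiting NO production in LPS-stimulated cells, with nitrite in the culture medium measured by Griess reagent. Both IC50s are reported with 95% confidence intervals.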

[11] = Antiviral activity against Influenza A virus A/WSN/33(H1N1) infected in MDCK cells at 50 uM preincubated for 15 mins measured after 1.5 days by CellTiter-Glo assay relative to control; assay type: functional, Influenza A virus (A/WSN/1933(H1N1))
RAW264.7 [12] = experiment: Cytotoxicity against mouse RAW264.7 cells assessed as decrease in cell viability after 24 hrs by MTT assay; assay type: cell-based; conditions: RAW264.7, 24 h
Outline: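 RAW264.7 macrophage viability after compound exposure was measured by MTT assay. IC50 (µM) was calculated and reported with a 95% confidence interval.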

Row | Structure (SMILES) | inhibition (RAW264.7 [1]) | inhibition (RAW264.7 [2]) | inhibition (Mus musculus) | inhibition (RAW264.7 [3]) | inhibition (RAW264.7 [4]) | inhibition (RAW264.7 [5]) | inhibition (RAW264.7 [6]) | inhibition (RAW264.7 [7]) | inhibition (RAW264.7 [8]) | EC50 [9] | Ratio IC50 (RAW264.7 [10]) | Activity [11] | IC50 (RAW264.7 [12])
1 | CC(=O)O[C@H]1CC[C@@]2(SC(=O)c3ccc(F)cc3)C(=O)NC(=O)[C@@H]12 | Active | Active | Active | Active | Active | Active | Active | Active | Active |  |  |  | 
2 | O=C(S[C@]12CC[C@H](O)[C@H]1C(=O)NC2=O)c1ccc(O)cc1 |  |  |  |  |  |  |  |  |  | 113 µM | 9.85 | 30.9% | 1380 µM
